Test results published in ChEMBL document CHEMBL4406821, “Novel dual inhibitors targeting CDK4 and VEGFR2 synergistically suppressed cancer progression and angiogenesis” (Eur J Med Chem, 2019).
Active and inactive are the calls of the source. The rule behind the calls is not given here.

Experiments:
Mus musculus = assay: Antiangiogenic activity in Matrigel plug angiogenic BALB/c mouse assessed as reduction in blood vessel formation at 20 mg/kg, sc measured after 10 days by Matrigel plug assay; format: functional, organism-based
Procedure, shortened: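 Balb/c mice, 5 weeks old, were injected subcutaneously with 750 µL of a 2:1 mix of growth factor-reduced Matrigel and compound (10 or 20 mg/kg) or vehicle. Plugs were harvested after 10 days and the subcutaneous vessels photographed.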

SiHa = assay: Induction of cell cycle arrest in human SiHa cells assessed as accumulation in G2/M phase at 80 nM incubated for 36 hrs by propidium iodide staining based flow cytometry; format: functional
Procedure, shortened: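 Cells were treated with graded concentrations for 36 h, then fixed overnight in 70% ice-cold ethanol at 4°C and resuspended in PBS. Staining used 50 µg/ml PI plus 5 µg/ml RNase at 37°C for 30 min. DNA content was analysed by FACS to give G0/G1, S and G2/M fractions.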

[1] = target: Vascular endothelial growth factor receptor 2 (Homo sapiens, UniProt P35968); settings: HUVEC, 40 nM
[2] = n-octanol/phosphate buffered saline partition coefficient, log D of the compound measured at pH 7.4 by shake flask method based HPLC analysis; format: physicochemical
[3] = Toxicity in NOD/SCID BALB/c mouse xenografted with human SiHa cells assessed as toxic effects in heart at 40 mg/kg, po administered for 48 hrs by hematoxylin and eosin staining method; format: organism-based; settings: in vivo
[4] = Toxicity in NOD/SCID BALB/c mouse xenografted with human SiHa cells assessed as toxic effects in kidney at 40 mg/kg, po administered for 48 hrs by hematoxylin and eosin staining method; format: organism-based; settings: in vivo
[5] = AUC (0 to infinity) in Sprague-Dawley rat at 10 mg/kg, iv by HPLC-MS analysis; format: ADME, organism-based; set-up: dose 10 mg/kg, route intravenous, time infinity; settings: in vivo
Procedure, shortened: (§1)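 Rats fitted with jugular vein catheters for serial blood sampling. Compound dissolved in saline with 5% (v/v) DMSO and given as a single 10 mg/kg dose iv or po after an overnight fast, n = 5 per group. Plasma isolated at once and measured by HPLC with tandem MS detection. Parameters derived by noncompartmental fitting.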

[6] = AUMC (0 to t) in Sprague-Dawley rat at 10 mg/kg, iv by HPLC-MS analysis; format: ADME, organism-based; settings: in vivo; procedure, shortened: as §1
[7] = Tmax in Sprague-Dawley rat at 10 mg/kg, iv by HPLC-MS analysis; format: ADME, organism-based; settings: in vivo
[8] = target: Bone morphogenetic protein receptor type-1B (Homo sapiens) (UniProt O00238); assay: Inhibition of recombinant human ALK6 (148 to end residues) at 1 uM using casein as substrate incubated for 40 mins in presence of [gamma-33P]-ATP by scintillation counting method relative to control
Procedure, shortened: (§2)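 Kinase panel profiling at 1 μM performed by Eurofins KinaseProfiler; percent inhibition reported as mean of two independent experiments.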

[9] = target: Serine/threonine-protein kinase BRSK1 (Homo sapiens) (UniProt Q8TDC3); assay: Inhibition of recombinant human BRSK1 (2 to end residues) at 1 uM using KKKVSRSGLYRSP as substrate incubated for 40 mins in presence of [gamma-33P]-ATP by scintillation counting method relative to control; procedure, shortened: as §2
[10] = target: Ephrin type-B receptor 3 (Homo sapiens) (UniProt P54753); assay: Inhibition of recombinant human EPhB3 (599 to 920 residues) at 1 uM using poly (Glu, Tyr) 4:1 as substrate incubated for 40 mins in presence of [gamma-33P]-ATP by scintillation counting method relative to control
Sequence of Ephrin type-B receptor 3 (Homo sapiens) (P54753 whole entry, the tested form may be a part): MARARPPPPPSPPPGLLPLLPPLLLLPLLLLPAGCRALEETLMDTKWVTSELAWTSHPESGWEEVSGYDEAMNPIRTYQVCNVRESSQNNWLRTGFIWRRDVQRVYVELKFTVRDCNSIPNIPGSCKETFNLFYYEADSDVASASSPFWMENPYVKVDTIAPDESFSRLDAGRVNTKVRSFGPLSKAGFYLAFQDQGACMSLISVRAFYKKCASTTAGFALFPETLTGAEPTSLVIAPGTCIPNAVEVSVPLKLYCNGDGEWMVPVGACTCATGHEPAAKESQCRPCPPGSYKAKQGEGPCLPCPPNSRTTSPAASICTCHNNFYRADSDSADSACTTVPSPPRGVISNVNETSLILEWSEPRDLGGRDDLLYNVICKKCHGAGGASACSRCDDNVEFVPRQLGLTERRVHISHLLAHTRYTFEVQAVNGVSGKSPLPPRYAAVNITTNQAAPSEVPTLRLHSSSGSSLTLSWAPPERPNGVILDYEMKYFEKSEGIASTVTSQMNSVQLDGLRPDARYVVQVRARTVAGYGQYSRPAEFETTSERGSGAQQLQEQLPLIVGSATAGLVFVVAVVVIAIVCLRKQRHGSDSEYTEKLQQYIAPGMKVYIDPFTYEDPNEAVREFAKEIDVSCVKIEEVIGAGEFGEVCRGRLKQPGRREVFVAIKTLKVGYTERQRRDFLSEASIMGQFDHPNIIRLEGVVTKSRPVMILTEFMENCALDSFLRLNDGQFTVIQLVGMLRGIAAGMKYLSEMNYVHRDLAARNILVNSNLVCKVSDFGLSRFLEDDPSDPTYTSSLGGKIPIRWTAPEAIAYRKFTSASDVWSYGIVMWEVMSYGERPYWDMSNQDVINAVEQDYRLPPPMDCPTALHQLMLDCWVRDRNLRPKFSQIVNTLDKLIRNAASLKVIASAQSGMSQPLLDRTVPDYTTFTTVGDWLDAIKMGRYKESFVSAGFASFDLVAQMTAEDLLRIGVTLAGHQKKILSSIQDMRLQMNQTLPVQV

[11] = system: Macrophage colony-stimulating factor 1 receptor (Homo sapiens), P07333 [Y969C]; assay: Inhibition of recombinant human FMS Y969C mutant (538 to end residues) at 1 uM using EEEEYEEEEEEYY as substrate incubated for 40 mins in presence of [gamma-33P]-ATP by scintillation counting method relative to control
[12] = target: MAP kinase-activated protein kinase 3 (Homo sapiens) (UniProt Q16644); assay: Inhibition of recombinant human MAPKAPK3 (2 to end residues) at 1 uM using KKLNRTLSVA as substrate incubated for 40 mins in presence of [gamma-33P]-ATP by scintillation counting method relative to control
Sequence of MAP kinase-activated protein kinase 3 (Homo sapiens) (Q16644 whole entry, looked up): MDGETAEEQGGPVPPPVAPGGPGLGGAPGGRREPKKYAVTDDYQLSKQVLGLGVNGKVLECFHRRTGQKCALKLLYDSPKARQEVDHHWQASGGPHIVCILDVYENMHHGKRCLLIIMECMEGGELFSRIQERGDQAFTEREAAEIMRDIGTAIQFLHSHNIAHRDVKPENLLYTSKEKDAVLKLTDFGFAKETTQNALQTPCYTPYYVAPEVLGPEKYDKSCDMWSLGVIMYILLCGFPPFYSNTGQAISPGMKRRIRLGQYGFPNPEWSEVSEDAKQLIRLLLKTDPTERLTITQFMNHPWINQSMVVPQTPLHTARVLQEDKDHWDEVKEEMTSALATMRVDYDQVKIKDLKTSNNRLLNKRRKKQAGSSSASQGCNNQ
Procedure, shortened: (§3)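 Tested at a single 1 uM in an outsourced commercial kinase-profiling panel, read as percent inhibition. Each value is the mean of two independent experiments.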

[13] = target: Dual specificity mitogen-activated protein kinase kinase 1 (Homo sapiens) (UniProt Q02750); assay: Inhibition of recombinant human full length MEK1 at 1 uM using as unactive MAPK2 substrate incubated for 40 mins in presence of [gamma-33P]-ATP by scintillation counting method relative to control
Sequence of Dual specificity mitogen-activated protein kinase kinase 1 (Homo sapiens) (Q02750 whole entry): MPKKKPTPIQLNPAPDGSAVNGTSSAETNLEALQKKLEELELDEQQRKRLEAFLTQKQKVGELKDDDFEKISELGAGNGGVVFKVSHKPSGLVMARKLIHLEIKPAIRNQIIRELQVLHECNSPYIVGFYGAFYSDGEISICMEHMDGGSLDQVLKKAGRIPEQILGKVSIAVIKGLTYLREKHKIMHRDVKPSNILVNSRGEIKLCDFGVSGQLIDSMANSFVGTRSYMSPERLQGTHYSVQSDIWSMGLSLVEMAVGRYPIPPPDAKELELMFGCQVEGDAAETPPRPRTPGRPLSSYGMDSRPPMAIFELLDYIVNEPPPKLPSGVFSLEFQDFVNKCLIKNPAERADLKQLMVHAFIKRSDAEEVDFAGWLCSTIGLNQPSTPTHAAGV

[14] = target: Dual specificity mitogen-activated protein kinase kinase 3 (Homo sapiens) (UniProt P46734); assay: Inhibition of recombinant human MKK3 at 1 uM incubated for 40 mins in presence of [gamma-33P]-ATP by scintillation counting method relative to control
Sequence of Dual specificity mitogen-activated protein kinase kinase 3 (Homo sapiens) (P46734 whole entry, the tested form may be a part): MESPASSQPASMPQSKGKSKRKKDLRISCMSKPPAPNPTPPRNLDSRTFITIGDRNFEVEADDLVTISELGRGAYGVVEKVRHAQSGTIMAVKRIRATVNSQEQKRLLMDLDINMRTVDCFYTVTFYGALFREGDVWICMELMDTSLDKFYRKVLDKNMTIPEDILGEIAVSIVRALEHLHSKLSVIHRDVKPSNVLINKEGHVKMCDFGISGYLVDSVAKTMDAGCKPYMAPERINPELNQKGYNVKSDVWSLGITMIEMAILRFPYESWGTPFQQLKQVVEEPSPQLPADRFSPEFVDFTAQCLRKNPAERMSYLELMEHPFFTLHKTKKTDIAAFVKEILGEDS

[15] = target: PAS domain-containing serine/threonine-protein kinase (Homo sapiens) (UniProt Q96RG2); assay: Inhibition of recombinant human PASK (995 to end residues) at 1 uM using KKLNRTLSFAEPG as substrate incubated for 40 mins in presence of [gamma-33P]-ATP by scintillation counting method relative to control
Sequence of PAS domain-containing serine/threonine-protein kinase (Homo sapiens) (Q96RG2 whole entry, the tested form may be a part): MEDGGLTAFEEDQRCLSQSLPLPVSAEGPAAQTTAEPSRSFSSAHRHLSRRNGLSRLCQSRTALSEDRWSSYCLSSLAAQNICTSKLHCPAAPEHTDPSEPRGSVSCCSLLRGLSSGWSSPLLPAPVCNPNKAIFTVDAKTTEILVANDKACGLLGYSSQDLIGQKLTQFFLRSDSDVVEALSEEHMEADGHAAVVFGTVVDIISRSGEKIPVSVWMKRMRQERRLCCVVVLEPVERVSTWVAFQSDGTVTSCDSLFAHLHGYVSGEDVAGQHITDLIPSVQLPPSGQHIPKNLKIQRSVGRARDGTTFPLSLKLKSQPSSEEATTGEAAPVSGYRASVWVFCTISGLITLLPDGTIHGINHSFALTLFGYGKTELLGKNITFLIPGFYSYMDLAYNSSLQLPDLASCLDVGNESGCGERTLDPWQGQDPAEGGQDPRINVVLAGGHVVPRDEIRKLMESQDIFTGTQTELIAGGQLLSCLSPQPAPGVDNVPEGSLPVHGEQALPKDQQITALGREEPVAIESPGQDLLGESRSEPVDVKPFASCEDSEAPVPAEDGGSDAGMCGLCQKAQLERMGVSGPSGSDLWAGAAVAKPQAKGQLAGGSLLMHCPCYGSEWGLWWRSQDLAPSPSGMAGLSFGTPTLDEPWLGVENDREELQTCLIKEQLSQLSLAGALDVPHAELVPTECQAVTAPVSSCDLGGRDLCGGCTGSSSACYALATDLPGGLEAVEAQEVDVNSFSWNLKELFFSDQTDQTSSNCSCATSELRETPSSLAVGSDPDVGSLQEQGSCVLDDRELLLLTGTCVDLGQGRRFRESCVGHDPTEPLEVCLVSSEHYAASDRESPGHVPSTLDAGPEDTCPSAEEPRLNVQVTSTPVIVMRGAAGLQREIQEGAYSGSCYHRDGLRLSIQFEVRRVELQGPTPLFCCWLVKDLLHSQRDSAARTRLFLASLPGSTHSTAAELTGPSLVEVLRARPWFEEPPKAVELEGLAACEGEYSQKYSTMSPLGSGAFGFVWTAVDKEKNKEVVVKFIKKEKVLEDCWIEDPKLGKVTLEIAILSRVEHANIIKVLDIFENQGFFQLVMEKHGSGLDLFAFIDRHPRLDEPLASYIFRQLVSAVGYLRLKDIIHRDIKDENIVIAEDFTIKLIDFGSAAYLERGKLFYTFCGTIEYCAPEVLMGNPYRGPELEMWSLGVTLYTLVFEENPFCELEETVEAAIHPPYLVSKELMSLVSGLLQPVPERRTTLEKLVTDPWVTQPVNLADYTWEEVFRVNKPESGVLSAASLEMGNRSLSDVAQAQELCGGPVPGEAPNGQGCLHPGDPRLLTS

[16] = target: Serine/threonine-protein kinase NLK (Homo sapiens) (UniProt Q9UBE8); assay: Inhibition of recombinant human NLK (121 to end residues) at 1 uM using myelin basic protein as substrate incubated for 40 mins in presence of [gamma-33P]-ATP by scintillation counting method relative to control
Sequence of Serine/threonine-protein kinase NLK (Homo sapiens) (Q9UBE8 whole entry): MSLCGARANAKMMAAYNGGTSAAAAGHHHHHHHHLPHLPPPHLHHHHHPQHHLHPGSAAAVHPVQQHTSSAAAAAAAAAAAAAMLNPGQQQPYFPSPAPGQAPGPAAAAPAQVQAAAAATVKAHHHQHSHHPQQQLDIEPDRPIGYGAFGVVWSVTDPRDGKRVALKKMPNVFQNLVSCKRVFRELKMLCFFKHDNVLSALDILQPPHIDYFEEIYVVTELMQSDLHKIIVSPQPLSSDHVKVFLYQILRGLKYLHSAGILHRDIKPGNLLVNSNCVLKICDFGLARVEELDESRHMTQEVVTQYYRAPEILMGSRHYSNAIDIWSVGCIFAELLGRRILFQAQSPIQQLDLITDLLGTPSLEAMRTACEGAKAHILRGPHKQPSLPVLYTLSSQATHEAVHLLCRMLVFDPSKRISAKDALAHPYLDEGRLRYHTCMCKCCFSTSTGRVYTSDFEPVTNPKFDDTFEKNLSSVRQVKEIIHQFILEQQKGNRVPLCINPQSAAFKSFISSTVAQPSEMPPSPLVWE

[17] = target: Serine/threonine-protein kinase PAK 4 (Homo sapiens) (UniProt O96013); assay: Inhibition of recombinant human PAK4 (295 to end residues) at 1 uM using myelin basic protein as substrate incubated for 40 mins in presence of [gamma-33P]-ATP by scintillation counting method relative to control
Sequence of Serine/threonine-protein kinase PAK 4 (Homo sapiens) (O96013 whole entry, looked up): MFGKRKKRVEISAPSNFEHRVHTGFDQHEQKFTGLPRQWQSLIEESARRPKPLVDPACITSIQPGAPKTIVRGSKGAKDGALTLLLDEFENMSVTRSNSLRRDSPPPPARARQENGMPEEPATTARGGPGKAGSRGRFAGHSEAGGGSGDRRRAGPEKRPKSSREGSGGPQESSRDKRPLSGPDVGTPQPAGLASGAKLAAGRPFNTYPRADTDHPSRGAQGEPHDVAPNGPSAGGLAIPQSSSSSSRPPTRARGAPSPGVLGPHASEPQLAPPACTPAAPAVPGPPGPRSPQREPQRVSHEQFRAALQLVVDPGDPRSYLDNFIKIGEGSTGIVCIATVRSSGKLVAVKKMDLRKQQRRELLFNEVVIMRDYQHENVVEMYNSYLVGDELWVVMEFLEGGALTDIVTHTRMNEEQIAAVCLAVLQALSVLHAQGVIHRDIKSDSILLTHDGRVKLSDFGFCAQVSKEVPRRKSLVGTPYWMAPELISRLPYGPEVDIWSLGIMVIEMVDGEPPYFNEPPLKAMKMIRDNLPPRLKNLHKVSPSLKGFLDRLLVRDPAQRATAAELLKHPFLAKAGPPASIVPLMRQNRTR

[18] = target: Serine/threonine-protein kinase PLK1 (Homo sapiens) (UniProt P53350); assay: Inhibition of recombinant human full length PLK1 at 1 uM using casein as substrate incubated for 40 mins in presence of [gamma-33P]-ATP by scintillation counting method relative to control
[19] = target: Proto-oncogene tyrosine-protein kinase receptor Ret (Homo sapiens) (UniProt P07949); assay: Inhibition of recombinant human RET (658 to end residues) at 1 uM using KKKSPGEYVNIEFG as substrate incubated for 40 mins in presence of [gamma-33P]-ATP by scintillation counting method relative to control
[20] = target: Serine/threonine-protein kinase 25 (Homo sapiens) (UniProt O00506); assay: Inhibition of recombinant human STK25 (1 to 308 residues) at 1 uM using RLGRDKYKTLRQIRQ as substrate incubated for 40 mins in presence of [gamma-33P]-ATP by scintillation counting method relative to control
Sequence of Serine/threonine-protein kinase 25 (Homo sapiens) (O00506 whole entry, looked up, the tested form may be a part): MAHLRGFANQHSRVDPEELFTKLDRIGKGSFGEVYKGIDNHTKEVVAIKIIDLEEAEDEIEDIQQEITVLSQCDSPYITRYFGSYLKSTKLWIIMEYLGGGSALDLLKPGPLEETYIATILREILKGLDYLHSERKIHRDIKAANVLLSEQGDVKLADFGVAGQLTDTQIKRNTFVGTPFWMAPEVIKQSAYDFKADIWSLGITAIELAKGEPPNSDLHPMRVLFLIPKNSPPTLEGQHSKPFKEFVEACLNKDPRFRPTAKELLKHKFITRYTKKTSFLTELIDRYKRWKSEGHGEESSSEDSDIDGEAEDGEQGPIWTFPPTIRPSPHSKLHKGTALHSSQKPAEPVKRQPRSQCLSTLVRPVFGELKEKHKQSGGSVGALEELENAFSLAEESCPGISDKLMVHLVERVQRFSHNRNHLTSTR

[21] = target: Tau-tubulin kinase 1 (Homo sapiens) (UniProt Q5TCY1); assay: Inhibition of recombinant human TTBK1 (1 to 479 residues) at 1 uM using casein as substrate incubated for 40 mins in presence of [gamma-33P]-ATP by scintillation counting method relative to control; procedure, shortened: as §3

In the case of COc1cc2nccc(Oc3ccc(NC(=O)C4(C(=O)Nc5ccc(F)cc5)CC4)cc3)c2cc1OC [CABOZANTINIB], the inhibition (Mus musculus) is reported as “Active”, the Activity (SiHa) is reported as “Active” and the inhibition [1] is reported as “Active”.

In the case of Cc1ccc(NC(=O)C2(C(=O)Nc3ccc(Nc4ncc(F)c(-c5cc(F)c6nc(C)n(C(C)C)c6c5)n4)cc3)CC2)cc1, the logD [2] is reported as 2.51, the Activity [3] is reported as “Non-Toxic” and the Activity [4] is reported as “Non-Toxic”. It also gave an AUC(0-inf) [5] of 11000 ng·h/mL, an AUMCt [6] of 17 mg/L.hr and a Tmax [7] of 5 min. For the same compound, the inhibition [8] was 12%, the inhibition [9] was 14% and the inhibition [10] was 2%. It also gave an inhibition [11] of 73%, an inhibition [12] of 0% and an inhibition [13] of 7%. For the same compound, the inhibition [14] was 8%, the inhibition [15] was 19% and the inhibition [16] was 44%. The inhibition [17] was 50%, the inhibition [18] was 23% and the inhibition [19] was 27%. It also gave an inhibition [20] of 26% and an inhibition [21] of 0%.
